Test results: ChEMBL document CHEMBL1123413, “Synthesis and biological evaluation of 1-(1,2-benzisothiazol-3-yl)- and (1,2-benzisoxazol-3-yl)piperazine derivatives as potential antipsychotic agents” (J Med Chem, 1986)

Assays:
[1] = Binding affinity against glycine receptor was measured using radioligand ([3H]strychnine) binding assay
[2] = Binding affinity against desipramine receptor was measured using radioligand ([3H]desipramine) binding assay; parameters: species or system Rattus norvegicus
[3] = molecular target: GABA-A receptor; anion channel; assay: Inhibition of [3H]muscimol binding to Gamma-aminobutyric acid (GABA-A) receptor; type: protein-complex assay, Rattus norvegicus
[4] = Lethal dose after administration in mouse; type: toxicity, organism-based; details: in vivo, read-out: ALD50
Rattus norvegicus [5] = species: Rattus norvegicus; assay: Compound was tested for inhibition of ethanol potentiation in rat.; type: functional
Procedure, shortened: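 Nonfasted male rats received test drug or vehicle (distilled H2O or 0.5% methocel). EtOH (10 mL of 20% solution/kg, ip) followed at 15, 30, 60 or 120 min post-drug; the vehicle group got it at 15 min. Rats were watched about 10–15 min for loss of righting reflex lasting 1 min. Dose response at peak time used 10/dose; ED50 by Berkson.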

Mus musculus = species: Mus musculus; assay: Compound was tested for inhibition of norepinephrine lethality in mouse; type: functional
Procedure, shortened: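 Groups of 10 nonfasted male mice dosed orally with test compound (initial 100 mg/kg) or vehicle (distilled H2O or 0.5% methocel). Active compounds retested at lower doses, 10 mice/dose, for dose response. ED50 by Berkson's method.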

D(2) dopamine receptor = D(2) dopamine receptor (Rattus norvegicus, UniProt P61169); assay: In vitro affinity for rat striatal Dopamine receptor D2 labeled with [3H]spiperone
Sequence of D(2) dopamine receptor (P61169 whole entry): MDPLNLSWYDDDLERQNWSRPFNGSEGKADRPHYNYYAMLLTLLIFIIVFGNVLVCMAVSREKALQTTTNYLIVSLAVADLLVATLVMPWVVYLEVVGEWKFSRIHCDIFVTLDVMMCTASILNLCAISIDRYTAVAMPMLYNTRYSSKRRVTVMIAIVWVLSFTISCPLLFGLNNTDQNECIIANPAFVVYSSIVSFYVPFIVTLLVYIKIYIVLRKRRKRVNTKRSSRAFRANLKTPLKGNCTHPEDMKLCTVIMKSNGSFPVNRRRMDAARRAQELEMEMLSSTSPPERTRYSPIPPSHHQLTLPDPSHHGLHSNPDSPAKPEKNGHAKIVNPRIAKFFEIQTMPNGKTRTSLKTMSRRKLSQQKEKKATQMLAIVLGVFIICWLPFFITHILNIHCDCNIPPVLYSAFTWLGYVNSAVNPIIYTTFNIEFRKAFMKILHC

[6] = Lethal dose after intraperitoneal administration in mouse; type: toxicity, organism-based; details: in vivo, ip, read-out: ALD50
Rattus norvegicus [7] = species: Rattus norvegicus; assay: Compound was tested for inhibition of spontaneous motor activity in rat.; type: functional
[8] = molecular target: T1, Adrenergic receptor alpha-1 (Rattus norvegicus, UniProt P15823+P23944+P43140)
T1 sequence (P15823 whole entry): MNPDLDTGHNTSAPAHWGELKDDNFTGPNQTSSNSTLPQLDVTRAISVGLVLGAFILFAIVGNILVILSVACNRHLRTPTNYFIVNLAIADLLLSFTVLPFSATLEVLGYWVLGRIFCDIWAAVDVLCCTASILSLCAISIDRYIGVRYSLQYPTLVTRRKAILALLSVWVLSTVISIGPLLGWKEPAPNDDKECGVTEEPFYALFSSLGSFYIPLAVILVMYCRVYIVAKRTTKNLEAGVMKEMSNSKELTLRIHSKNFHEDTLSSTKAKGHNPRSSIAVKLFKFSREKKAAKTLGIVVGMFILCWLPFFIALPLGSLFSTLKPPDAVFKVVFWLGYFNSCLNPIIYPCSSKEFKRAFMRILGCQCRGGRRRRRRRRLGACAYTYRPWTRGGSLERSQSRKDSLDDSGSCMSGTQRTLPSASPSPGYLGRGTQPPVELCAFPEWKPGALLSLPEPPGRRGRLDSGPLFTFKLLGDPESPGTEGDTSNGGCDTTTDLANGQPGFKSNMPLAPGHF
T1 sequence (P23944 whole entry): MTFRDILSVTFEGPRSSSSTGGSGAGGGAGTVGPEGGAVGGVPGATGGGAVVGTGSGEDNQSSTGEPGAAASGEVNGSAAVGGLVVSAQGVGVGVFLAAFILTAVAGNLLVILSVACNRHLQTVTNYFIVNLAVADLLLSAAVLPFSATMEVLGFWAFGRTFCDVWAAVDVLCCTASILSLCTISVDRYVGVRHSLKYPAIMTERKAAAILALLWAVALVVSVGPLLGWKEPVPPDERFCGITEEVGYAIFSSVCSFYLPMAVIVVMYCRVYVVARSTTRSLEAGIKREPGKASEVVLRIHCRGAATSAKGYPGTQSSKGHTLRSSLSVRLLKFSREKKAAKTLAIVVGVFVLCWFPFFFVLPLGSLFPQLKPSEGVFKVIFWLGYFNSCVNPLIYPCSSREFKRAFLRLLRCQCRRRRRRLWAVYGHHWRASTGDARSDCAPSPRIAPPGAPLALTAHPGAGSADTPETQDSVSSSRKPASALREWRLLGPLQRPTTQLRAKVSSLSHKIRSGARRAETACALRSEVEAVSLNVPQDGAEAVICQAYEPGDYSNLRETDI
T1 sequence (P43140 whole entry): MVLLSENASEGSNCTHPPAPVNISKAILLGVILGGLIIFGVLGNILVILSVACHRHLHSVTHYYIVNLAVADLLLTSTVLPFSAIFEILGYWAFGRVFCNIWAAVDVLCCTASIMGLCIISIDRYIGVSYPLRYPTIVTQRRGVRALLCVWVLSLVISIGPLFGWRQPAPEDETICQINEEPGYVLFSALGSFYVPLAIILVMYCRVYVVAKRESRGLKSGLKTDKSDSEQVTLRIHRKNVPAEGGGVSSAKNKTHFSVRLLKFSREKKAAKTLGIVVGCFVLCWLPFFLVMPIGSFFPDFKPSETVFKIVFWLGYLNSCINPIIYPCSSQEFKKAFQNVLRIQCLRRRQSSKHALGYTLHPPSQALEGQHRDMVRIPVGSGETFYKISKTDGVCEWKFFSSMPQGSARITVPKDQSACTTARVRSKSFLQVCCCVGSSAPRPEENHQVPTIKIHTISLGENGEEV

Which IC50 [1] does the source give for `Cl.O=C1CC2(CCCC2)CC(=O)N1CCCCN1CCN(c2nsc3ccccc23)CC1` [TIOSPIRONE HYDROCHLORIDE] here?
The IC50 was over 1000 nM.

And the IC50 [2]?
Its IC50 is over 1000 nM.

And the IC50 [3]?
Its IC50 is over 1000 nM.

And the LD50 [4]?
Its LD50 is 1850 mg/kg.

What about the ED50 (Rattus norvegicus [5]) of the same compound?
Its ED50 is 9.3 mg/kg.

What about the ED50 (Mus musculus) of the same compound?
The ED50 was 12.5 mg/kg.

And the IC50 (D(2) dopamine receptor)?
Its IC50 is 8 nM.

And the LD50 [6]?
The LD50 was 1530 mg/kg.

And the ED50 (Rattus norvegicus [7])?
Its ED50 is 8.4 mg/kg.

And the IC50 [8]?
Its IC50 is 47 nM.
